ChEMBL document CHEMBL4376878, “Potent Thiophene Antagonists of Human Complement C3a Receptor with Anti-Inflammatory Activity” (J Med Chem, 2020)
The source made the active and inactive calls. No cut-off for these calls is given here.

Key:
Rattus norvegicus [1] = test: Antiinflammatory activity in Wistar rat model of BR103-induced paw edema assessed as reduction in Tnf gene expression at 10 mg/kg, po administered via gavage pretreated for 2 hrs followed by BR103 challenge and measured after 30 mins by SYBR green dye based RT-PCR analysis; format: functional, organism-based
Method in brief: (§1)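 Rats given 10 mg/kg p.o. in olive oil 2 h before i.pl. BR103 (350 μg/paw). Paws collected 0.5 h after agonist and homogenized in TRIsure for RNA. qPCR run in duplicate, normalized to Hprt, with fold change relative to sham. n = 3–5 male Wistar rats per group.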

[2] = AUC (0 to 8 hrs) in Wistar rat at 1 mg/kg, iv by LC-MS/MS analysis; format: ADME, organism-based; parameters: time < 8 hr, dose 1 mg/kg, route intravenous; conditions: in vivo
Method in brief: (§2)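 Male Wistar rats with jugular vein catheter, fasted overnight; dosed p.o. by gavage in olive oil or i.v. via catheter in 50% DMSO. Blood drawn from conscious unrestrained rats 5 min before dosing, then 5, 15, 30 min and 1–8 h after. Volume replaced with heparinized saline. Rats fed after 4 h sample. n = 3 per route.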

Rattus norvegicus [3] = test: (§3) Antiinflammatory activity in Wistar rat model of BR103-induced paw edema assessed as inhibition of activation/degranulation of mast cells at 10 mg/kg, po administered via gavage pretreated for 2 hrs followed by BR103 challenge and measured after 30 mins by tryptase staining-based microscopic analysis; format: functional, organism-based
Method in brief: (§4)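 Male Wistar rats 7–8 weeks old, given 10 mg/kg p.o. in olive oil 2 h before i.pl. BR103 (350 μg/paw). Sham/control received olive oil. Left paw plantar tissue taken 30 min after agonist and fixed in formalin. Frozen 5 μm sections stained with alcian blue/safranin O, or immunostained for tryptase, histamine or ED1. Positive cells quantified; n = 5 per group, one-way ANOVA.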

Rattus norvegicus [4] = test: Antiinflammatory activity in Wistar rat model of BR103-induced paw edema assessed as reduction in hind paw swelling at 10 to 30 mg/kg, po administered via gavage pretreated for 2 hrs followed by BR103 challenge and measured after 30 mins by digital caliper method
[5] = molecular target: T1, C3a anaphylatoxin chemotactic receptor (Homo sapiens) (UniProt Q16581); test: (§5) Antagonist activity at C3a receptor in human MDM cells assessed as inhibition of C3a-induced intracellular calcium release preincubated for 30 mins followed by C3a addition and measured at 1 sec interval for => 200 secs by Fluo-3 AM dye-based FLIPR assay; format: functional, cell-based
T1 sequence (whole entry): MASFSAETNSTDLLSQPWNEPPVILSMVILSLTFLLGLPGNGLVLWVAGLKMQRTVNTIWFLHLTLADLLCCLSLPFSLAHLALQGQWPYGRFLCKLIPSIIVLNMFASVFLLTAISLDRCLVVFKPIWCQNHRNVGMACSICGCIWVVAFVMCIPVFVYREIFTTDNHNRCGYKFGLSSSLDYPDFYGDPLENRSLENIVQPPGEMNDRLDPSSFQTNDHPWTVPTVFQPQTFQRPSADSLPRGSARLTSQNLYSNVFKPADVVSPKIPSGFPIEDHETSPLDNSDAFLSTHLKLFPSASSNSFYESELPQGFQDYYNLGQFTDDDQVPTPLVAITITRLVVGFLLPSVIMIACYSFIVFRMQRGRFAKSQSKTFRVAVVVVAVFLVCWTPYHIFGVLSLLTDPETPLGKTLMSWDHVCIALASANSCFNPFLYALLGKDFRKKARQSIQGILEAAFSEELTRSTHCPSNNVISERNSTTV
Method in brief: (§6)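 Macrophages were derived from CD14⁺ monocytes (M-CSF, 7 days) and dye-loaded with 4 μM Fluo-3 AM for 1 h at 37 °C in HBSS/probenecid/HEPES, pH 7.4. Antagonist was preincubated for 30 min at 37 °C before addition of synthetic full-length human C3a (100 nM). FLIPR fluorescence was read at ex 495/em 520 nm. Percent response was plotted against log concentration; n ≥ 3.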

[6] = molecular target: T2, C3a anaphylatoxin chemotactic receptor (Homo sapiens, UniProt Q16581); test: as §5; format: functional, cell-based; conditions: read-out: IC50; method in brief: as §6
T2 sequence (Q16581 whole entry): T1 sequence (whole entry)

[7] = AUC (0 to 8 hrs) in Wistar rat at 10 mg/kg, po by LC-MS/MS analysis; format: ADME, organism-based; parameters: dose 10 mg/kg, time < 8 hr, route oral; conditions: in vivo; method in brief: as §2
[8] = Tmax in Wistar rat at 10 mg/kg, po by LC-MS/MS analysis; format: ADME, organism-based; conditions: in vivo; method in brief: as §2
Rattus norvegicus [9] = test: Antiinflammatory activity in Wistar rat model of BR103-induced paw edema assessed as reduction in Il6 gene expression at 10 mg/kg, po administered via gavage pretreated for 2 hrs followed by BR103 challenge and measured after 30 mins by SYBR green dye based RT-PCR analysis; format: functional, organism-based; method in brief: as §1
Rattus norvegicus [10] = test: as §3, with “increase in number” for “inhibition”, “intact” for “activation/degranulation of”, “alcian blue/safranin O” for “tryptase”, “histopathological” for “microscopic”; format: functional, organism-based; method in brief: as §4
[11] = Volume of distribution in Wistar rat at 1 mg/kg, iv by LC-MS/MS analysis; format: ADME, organism-based; conditions: in vivo; method in brief: as §2
Rattus norvegicus [12] = test: Antiinflammatory activity in Wistar rat model of BR103-induced paw edema assessed as reduction in number of ED1-positive macrophages at 10 mg/kg, po administered via gavage pretreated for 2 hrs followed by BR103 challenge and measured after 30 mins by immunohistochemical analysis; format: functional, organism-based; method in brief: as §4
[13] = Elimination half-life in Wistar rat at 1 mg/kg, iv by LC-MS/MS analysis; format: ADME, organism-based; conditions: in vivo, read-out: beta t1/2; method in brief: as §2
[14] = molecular target: T3, C5a anaphylatoxin chemotactic receptor 1 (Homo sapiens) (UniProt P21730); test: Antagonist activity at C5a receptor in human MDM cells assessed as inhibition of C5a-induced intracellular calcium release preincubated for 30 mins followed by C5a addition and measured at 1 sec interval for => 200 secs by Fluo-3 AM dye-based FLIPR assay; format: functional, cell-based
T3 sequence (whole entry): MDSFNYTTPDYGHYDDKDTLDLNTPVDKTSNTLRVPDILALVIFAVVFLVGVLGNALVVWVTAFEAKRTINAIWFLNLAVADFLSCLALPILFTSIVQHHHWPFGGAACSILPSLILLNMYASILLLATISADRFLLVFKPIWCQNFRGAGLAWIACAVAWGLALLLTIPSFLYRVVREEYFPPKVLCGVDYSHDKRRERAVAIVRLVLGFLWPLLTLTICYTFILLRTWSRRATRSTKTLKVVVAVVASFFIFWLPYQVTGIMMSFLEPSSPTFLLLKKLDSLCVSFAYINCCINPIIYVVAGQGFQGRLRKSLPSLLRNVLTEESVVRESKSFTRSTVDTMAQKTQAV
Method in brief: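 HMDMs from CD14+ monocytes after 7 days in M-CSF; 5 × 10⁴ cells/well seeded overnight. Cells loaded 1 h at 37 °C with 4 μM Fluo-3 AM, then washed into HBSS with 2.5 mM probenecid and 20 mM HEPES, pH 7.4. Antagonist preincubated 30 min at 37 °C before C5a. Fluorescence (ex 495/em 520 nm) read every 1 s for ≥200 s.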

Rattus norvegicus [15] = test: Antiinflammatory activity in Wistar rat model of BR103-induced paw edema assessed as reduction in Cd244 gene expression at 10 mg/kg, po administered via gavage pretreated for 2 hrs followed by BR103 challenge and measured after 30 mins by SYBR green dye based RT-PCR analysis; format: functional, organism-based; method in brief: as §1

Question: Which results are given for Cc1cc(C(c2ccc(Cl)cc2)c2ccc(Cl)cc2)sc1C(=O)N[C@@H](CCCNC(=N)N)C(=O)O?
Answer: Activity (Rattus norvegicus [1]): Active; AUC(0-t) at 8 h [2]: 3800 ng·h/mL; Activity (Rattus norvegicus [3]): Active; Activity (Rattus norvegicus [4]): inactive; inhibition [5]: Dose-dependent effect; IC50 [6]: 10 nM; AUC(0-t) at 8 h [7]: 478 ng·h/mL; Tmax [8]: 5 h; Activity (Rattus norvegicus [9]): Active; Activity (Rattus norvegicus [10]): Active; Vd [11]: 0.1 L; Activity (Rattus norvegicus [12]): Active; half-life [13]: 3.18 h; inhibition [14]: inactive; Activity (Rattus norvegicus [15]): Active
